Only some compounds are listed: those with a hit (about 0.9% of all), similar ones and a draw of the others.
RGS7-Gao reg: modulates binding of RGS7 to human Galphao. AID 1439. Multiplexed bead flow cytometry; actives lie on both sides. actives 0.35% (n = 220,000). P09471. binding response (% of control), % at 10 µM; in the data active means binding response below about 49% or above about 150%; inconclusive means no clear call, values can overlap the other calls; inactive means in between;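 further: fluorescent Galphao held in activated GDP-AlF4 state binding bead-coupled RGS7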
Target sequence (P09471 whole entry, looked up): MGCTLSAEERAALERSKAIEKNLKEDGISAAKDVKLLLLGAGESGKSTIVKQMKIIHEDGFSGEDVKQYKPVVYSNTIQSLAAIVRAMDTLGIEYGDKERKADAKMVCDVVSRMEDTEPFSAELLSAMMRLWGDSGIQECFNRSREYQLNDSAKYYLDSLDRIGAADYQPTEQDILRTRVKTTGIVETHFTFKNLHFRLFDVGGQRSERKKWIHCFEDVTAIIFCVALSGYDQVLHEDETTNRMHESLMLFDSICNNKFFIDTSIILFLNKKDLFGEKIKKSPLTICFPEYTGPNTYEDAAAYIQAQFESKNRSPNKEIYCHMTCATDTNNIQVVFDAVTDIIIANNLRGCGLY
ABCB1 inh: inhibitors of human ABCB1 transporter, ABCG2 counter-screen; actives 0.067% (n = 190,000); inhibition, % at 6.6 µM; CCRF-Adr cells, JC-1 efflux, flow cytometry; in the data active means inhibition above about 40%;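 further: 0% = vehicle and 100% = reference inhibitor; higher value means more JC-1 retained so stronger ABCB1 efflux block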
RGS8-Gao reg: regulators of human RGS8-Galphao interaction | multiplexed bead flow cytometry, RGS8-Galphao binding; actives lie on both sides | P09471 | AID 1423 | response (percent of control binding), % at 10 µM | actives 0.34% (n = 220,000); in the data active means response below about 60% or above about 140%; inactive means in between;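 further: Galphao activated as the GDP aluminium fluoride complex binding bead-coupled RGS8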
RGS16-Gao HTS: RGS16-Galphao interaction regulator (human). bead-based flow cytometry RGS16-Galphao binding, fluorescence; actives lie on both sides. AID 1441. O15492+P09471. actives 0.38% (n = 220,000). binding response (% of control), % at 10 µM;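 further: Galphao activated by GDP with aluminum fluoride before binding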
Target sequence (O15492 whole entry, looked up): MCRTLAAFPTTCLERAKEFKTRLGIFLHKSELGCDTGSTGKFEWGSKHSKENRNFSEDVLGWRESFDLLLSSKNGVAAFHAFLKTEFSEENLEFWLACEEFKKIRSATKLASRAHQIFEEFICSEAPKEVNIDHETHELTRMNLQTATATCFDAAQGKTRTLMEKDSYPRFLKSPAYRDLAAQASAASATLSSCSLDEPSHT
Target sequence (P09471 whole entry, looked up): as the sequence (P09471 whole entry, looked up) above
ABCG2 inh: blocks JC-1 efflux by human ABCG2 transporter | IgMXP3 cells, flow cytometry | inhibition, % at 6.6 µM | Q9UNQ0 | actives 0.1% (n = 190,000);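 active means inhibition above 80%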;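 further: 0% = DMSO and 100% = nicardipine control wells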
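Test system: IgMXP3 (ABCG2) plus far-red-tagged CCRF-Adr (ABCB1) cells. Reagent: JC-1 dye as substrate. Timing: 10 min exposure at 25 °C with rotation, no wash. Measured by: flow cytometric JC-1 green MFI at 530 nm. Read-out: percent efflux inhibition, scaled nicardipine 100% to DMSO 0%. Control set: nicardipine and DMSO wells.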
RGS4-Gao reg: modulates binding of RGS4 to human Galphao | P09471 | actives 0.33% (n = 220,000) | binding response (% of control), % at 10 µM | Multiplexed bead flow cytometry; actives lie on both sides; in the data active means binding response below about 49% or above about 150%; inactive means in between;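 further: fluorescent Galphao activated with aluminum fluoride binding bead-coupled RGS4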
RGS-Gao: regulators of human RGS4-Galphao interaction; shares compounds with RGS16-Gao HTS; AID 1504; actives 99% (n = 1,600); RGS4–Galpha-o binding response, % at 10 µM; multiplexed bead flow cytometry, RGS–Galpha-o binding;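 further: fluorescently labeled Galpha-o bound to GDP with aluminium fluoride binding biotinylated RGS beads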
Biotin-avidin: biotin-avidin bead binding disruption counter-screen; shares compounds with RGS16-Gao HTS; streptavidin beads, fluorescein-biotin binding, flow cytometry; inhibition, % at 10 µM; 1,700 tested, under 10 active; AID 1783;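 active means inhibition above 50%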;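 further: median green fluorescence of gated singlet beads compared with DMSO control wells; 0% = DMSO wells and 100% = complete loss of bead fluorescence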
RGS8-Gao single: confirmation of regulators of human RGS8-Galphao interaction | shares compounds with RGS16-Gao HTS | bead-based flow cytometry RGS8-Galphao binding, fluorescence; actives lie on both sides | binding response (% of control), % at 10 µM | actives 3% (n = 1,700); in the data active means binding response below about 72% or above about 130%; inactive means in between;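 further: Galphao activated as GDP AlF4 complex before binding bead RGS8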
RGS7-Gao confirm: confirmation of regulators of human RGS7-Galphao interaction; shares compounds with RGS16-Gao HTS; bead-based flow cytometry RGS7-Galphao binding; actives lie on both sides; response (percent of control binding), % at 10 µM; actives 7.8% (n = 1,700); AID 1837; in the data active means response below about 75% or above about 130%; inactive means in between;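 further: fluorescent Galphao activated with GDP and aluminum fluoride binding bead-coupled RGS7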
RGS16-Gao conf: confirmation of regulators of human RGS16-Galphao interaction; actives 4% (n = 1,700); bead-based flow cytometry, RGS16-Galphao binding; actives lie on both sides; shares compounds with RGS16-Gao HTS; response (% of control binding), % at 10 µM; AID 1838; in the data active means response below about 74% or above about 130%; inactive means in between;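 further: Galphao activated as the GDP aluminium fluoride complex binding bead-coupled RGS16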
RGS4-Gao single: RGS4-Galphao interaction regulation, single point confirmation; shares compounds with RGS16-Gao HTS; RGS4-Galphao binding, multiplexed bead flow cytometry; actives lie on both sides; binding response (% of control), % at 10 µM; actives 4% (n = 1,700); AID 1840; in the data active means binding response below about 74% or above about 130%; inactive means in between
RGS19-Gao conf: confirmation of regulators of human RGS19-Galphao interaction | shares compounds with RGS16-Gao HTS | bead-based flow cytometry RGS19-Galphao binding; actives lie on both sides | response (percent of control binding), % at 10 µM | actives 5% (n = 1,700) | AID 1841; in the data active means response below about 50% or above about 160%; inactive means in between;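 further: 100% = no compound control and 0% = blank background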
Starred values were filed as active, the others as inactive; [ ] = another dose, or the depositor's remark. Unless noted, how the calls were made is not given here.

`O=C(Nc1cc2cc([N+](=O)[O-])ccc2oc1=O)c1cccs1` gave RGS7-Gao reg 103, ABCB1 inh 0, RGS8-Gao reg 106, RGS16-Gao HTS 117, ABCG2 inh 2 and RGS4-Gao reg 102.
O=S(=O)(NCc1cccnc1)c1ccc2c(c1)OCCO2 was read as RGS7-Gao reg 100, ABCB1 inh 1, RGS8-Gao reg 101, RGS16-Gao HTS 105, ABCG2 inh 1 and RGS4-Gao reg 101.
`Fc1ccc(N/N=C/c2ccncc2)c(F)c1` gave RGS7-Gao reg 106, ABCB1 inh 2, RGS8-Gao reg 117, RGS16-Gao HTS 141, ABCG2 inh 40 and RGS4-Gao reg 104.
For COc1ccccc1C(CC(=O)Nc1ccc(C)c(C)c1)c1ccc(OC(C)C)cc1 (configuration not stated) the results were RGS7-Gao reg 118, ABCB1 inh 2, RGS8-Gao reg 128, RGS16-Gao HTS 197*[activator], ABCG2 inh 16, RGS4-Gao reg 115, RGS-Gao 115*, Biotin-avidin 2, RGS8-Gao single 99, RGS7-Gao confirm 90, RGS16-Gao conf 96, RGS4-Gao single 96 and RGS19-Gao conf 61.
N#CC1=C(N)N=C(SCc2ccccc2)C(C(N)=O)C12CCCCC2 (configuration not stated) was read as RGS7-Gao reg 107, ABCB1 inh 1, RGS8-Gao reg 142*[activator], RGS16-Gao HTS 268, ABCG2 inh 3, RGS4-Gao reg 108 and RGS-Gao 108*.
CCN(CC)c1ccc(NC(=O)Cn2c(C(C)NC(=O)c3ccc(C)cc3)nc3ccccc32)cc1 (configuration not stated) was read as RGS7-Gao reg 153*[activator], ABCB1 inh 1, RGS8-Gao reg 114, RGS16-Gao HTS 192*[activator], ABCG2 inh 9, RGS4-Gao reg 212*[activator], Biotin-avidin -1, RGS8-Gao single 108, RGS7-Gao confirm 99, RGS16-Gao conf 128*[activator], RGS4-Gao single 117 and RGS19-Gao conf 259*[activator].
`CCOC(=O)c1c(-c2ccccc2)csc1NC(=O)/C(C#N)=C/c1ccc(OC)c(OC)c1` gave RGS7-Gao reg 103, ABCB1 inh 0, RGS8-Gao reg 102, RGS16-Gao HTS 107, ABCG2 inh 2 and RGS4-Gao reg 107.
For CCc1nc(SCc2cccnc2)[nH]c(=O)c1C the results were RGS7-Gao reg 105, ABCB1 inh 0, RGS8-Gao reg 124, RGS16-Gao HTS 309*[activator], ABCG2 inh -1, RGS4-Gao reg 108, RGS-Gao 108*, Biotin-avidin 1, RGS8-Gao single 92, RGS7-Gao confirm 91, RGS16-Gao conf 91, RGS4-Gao single 92 and RGS19-Gao conf 68.
Screening O=[N+]([O-])c1ccc(COc2ccccc2/C=N/O)cc1 returned RGS7-Gao reg 91, ABCB1 inh 0, RGS8-Gao reg 73, RGS16-Gao HTS 22*, ABCG2 inh 2, RGS4-Gao reg 89, RGS-Gao 89*, Biotin-avidin 0, RGS8-Gao single 106, RGS7-Gao confirm 107, RGS16-Gao conf 105, RGS4-Gao single 108 and RGS19-Gao conf 99.
`CCOc1ccccc1/C=N/NC(=O)c1cccc(S(=O)(=O)N(CC)CC)c1` gave RGS7-Gao reg 92, ABCB1 inh 1, RGS8-Gao reg 100, RGS16-Gao HTS 94, ABCG2 inh 1 and RGS4-Gao reg 93.
For O=c1c(Cc2ccccc2)c(O)ccn1C1CCCCCCC1 the results were RGS7-Gao reg inconclusive, ABCB1 inh 0, RGS8-Gao reg 103, RGS16-Gao HTS 101, ABCG2 inh 12 and RGS4-Gao reg 100.
`CCCCNC(=O)C1(NC(=O)Nc2ccc(C)cc2)CCCCC1` gave RGS7-Gao reg inconclusive, ABCB1 inh 0, RGS8-Gao reg 101, RGS16-Gao HTS 99, ABCG2 inh 2 and RGS4-Gao reg 101.
COc1ccc(C2=CC(=O)C=CC2=O)cc1 was read as RGS7-Gao reg inconclusive, RGS8-Gao reg 71, RGS16-Gao HTS 67, RGS4-Gao reg 93, Biotin-avidin 1, RGS8-Gao single 53*, RGS7-Gao confirm 80, RGS16-Gao conf 15*, RGS4-Gao single 97 and RGS19-Gao conf 32*.
`COc1ccc(NC(=O)NCCCN2CCN(c3ccccc3F)CC2)cc1` gave RGS7-Gao reg inconclusive, RGS8-Gao reg 22*, RGS16-Gao HTS 8.9*, RGS4-Gao reg 12*, Biotin-avidin 2, RGS8-Gao single 112, RGS7-Gao confirm 114, RGS16-Gao conf 111, RGS4-Gao single 113 and RGS19-Gao conf 104.
For COc1ccc(-n2c(O)c(C=Nc3ccccc3)c3ccccc3c2=O)cc1 the results were RGS7-Gao reg 87, ABCB1 inh -1, RGS8-Gao reg 100, RGS16-Gao HTS 94, ABCG2 inh 8 and RGS4-Gao reg 91.
`Cc1cc(NC(=O)C2CC2)ncc1NC(=O)c1ccccn1` gave RGS7-Gao reg 101, ABCB1 inh 0, RGS8-Gao reg 104, RGS16-Gao HTS 110, ABCG2 inh 0 and RGS4-Gao reg 98.
`CCOc1ccc(-c2csc(Cn3c(CN4CCN(C)CC4)nc4ccccc4c3=O)n2)cc1` gave RGS7-Gao reg 111, ABCB1 inh 3, RGS8-Gao reg 99, RGS16-Gao HTS 97, ABCG2 inh -1 and RGS4-Gao reg 104.

Screening data deposited in PubChem BioAssay by NMMLSC.
